In ChEMBL document CHEMBL1123194, “Isozyme-specific enzyme inhibitors. 11. L-homocysteine-ATP S-C5' covalent adducts as inhibitors of rat methionine adenosyltransferases” (J Med Chem, 1986) one finds Km and Ki data, which are given here for seven molecules.

As usually defined, the Km is the concentration of substrate that gives half-maximal velocity. The Ki is a measure of affinity in units of concentration, obtained from inhibition or displacement. Higher therefore signals weaker binding.

Series [1] in a line: Michaelis constant (KM) was evaluated. The class given is ADME.
For series [2], the target named is T1, S-adenosylmethionine synthetase (MAT 1 and MAT 2) (Rattus norvegicus, UniProt P13444+P18298). Nature of the series: Inhibition constant was evaluated with kidney (MAT-2) form of rat methionine adenosyltransferase, when methionine was the variable substrate (2 mM). In kind it is protein assay. In outline: (§1)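 Rat MAT-2 and MAT-T, partially purified as described in earlier work. Assayed at 37 °C for 10 min in duplicate in 150 mM KCl, 15 mM MgCl2, 5 mM dithiothreitol, 50 mM Tris-HCl, pH 8.2, with L-[methyl-14C]methionine and MgATP. Six to eight levels of the variable substrate (0.5-4.0 × KM), two inhibitor levels plus no-inhibitor controls. Product captured on phosphocellulose disks and counted by scintillation. Blanks lacked ATP.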

The target of series [3] is S-adenosylmethionine synthase isoform type-2 (Rattus norvegicus, UniProt P18298). Briefly: Inhibition constant was evaluated with kidney Methionine adenosyltransferase II form of rat methionine adenosyltransferase, when ATP was the variable substrate (60 uM). In short, it runs like this: as §1
Series [4] deals with T1, S-adenosylmethionine synthetase (MAT 1 and MAT 2). Nature of the series: Inhibition constant was evaluated on novikoff hepatoma (MAT-T) form of rat methionine adenosyltransferase, when ATP was the variable substrate (60 uM). In kind it is protein assay. As to conditions: in the assay text read “120 uM” for “60 uM”. In outline:
as §1

For series [5] the target is unchanged. Nature of the series: Inhibition constant was evaluated on novikoff hepatoma (MAT-T) form of rat methionine adenosyltransferase, when methionine was the variable substrate (2 mM). The class given is protein assay. In short, it runs like this: as §1

Several values for one entry are separate records, joined by “and”; a condition that tells them apart may be missing. Equal entries are not always repeated.

Sequence of S-adenosylmethionine synthase isoform type-2 (P18298 whole entry, canonical isoform): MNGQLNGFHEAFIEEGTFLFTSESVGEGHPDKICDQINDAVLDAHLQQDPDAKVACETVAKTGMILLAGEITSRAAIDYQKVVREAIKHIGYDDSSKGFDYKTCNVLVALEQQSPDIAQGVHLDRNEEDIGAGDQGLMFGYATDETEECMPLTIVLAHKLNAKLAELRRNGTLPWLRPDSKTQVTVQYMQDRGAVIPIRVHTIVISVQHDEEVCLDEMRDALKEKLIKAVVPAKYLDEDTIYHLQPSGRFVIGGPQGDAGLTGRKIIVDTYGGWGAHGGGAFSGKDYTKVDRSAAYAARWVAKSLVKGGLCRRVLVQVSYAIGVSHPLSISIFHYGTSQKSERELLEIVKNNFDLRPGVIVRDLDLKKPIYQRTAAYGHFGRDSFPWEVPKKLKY

On to `CSCC[C@H](N)C(=O)O` [METHIONINE], for which the Km in series [1] was 5 µM and 15 µM.

As for `Nc1ncnc2c1ncn2C1OC(CCP(=O)(O)OP(=O)(O)OP(=O)(O)O)[C@@H](O)[C@H]1O` (stereo not given in full), in series [1], the Km is 75 µM and 310 µM.

Turning to `Nc1ncnc2c1ncn2[C@@H]1O[C@H](C(CP(=O)(O)OP(=O)(O)OP(=O)(O)O)SCCC(N)C(=O)O)[C@@H](O)[C@H]1O` (single isomer, unassigned; epimer 1), the Ki in series [2] was 62 µM; in series [3], 39 µM; in series [4], 32 µM.

As for `Nc1ncnc2c1ncn2[C@@H]1O[C@H](C(CP(=O)(O)OP(=O)(O)OP(=O)(O)O)[S+]([O-])CCC(N)C(=O)O)[C@@H](O)[C@H]1O` (stereo not given in full), the results for the Ki in series [3] and in series [4] were 140 µM and 81 µM, respectively.

With `Nc1ncnc2c1ncn2[C@@H]1O[C@H](C(CP(=O)(O)OP(=O)(O)NP(=O)(O)O)SCCC(N)C(=O)O)[C@@H](O)[C@H]1O` (stereo not given in full), the Ki in series [2] came to 26 µM; in series [3], 16 µM; in series [5], 38 µM; in series [4] it was 11 µM.

For `Nc1ncnc2c1ncn2[C@@H]1O[C@H](C(CP(=O)(O)OP(=O)(O)OP(=O)(O)O)SCCC(N)C(=O)O)[C@@H](O)[C@H]1O` (single isomer, unassigned; epimer 2), the Ki is 200 µM in series [2], 180 µM in series [3] and 148 µM in series [4].

As to `Nc1ncnc2c1ncn2[C@@H]1O[C@H](COP(=O)(O)OP(=O)(O)OP(=O)(O)O)[C@@H](O)[C@H]1O`, the Km in series [1] amounted to 140 µM.
